pIC50: −log10 of the molar value.
How the values were obtained:
Type in all cases: functional
[1] = Inhibitory activity against lipid peroxidation of egg-phosphatidylcholine (PC) liposome caused by water-soluble radical initiator [2,2'-azobis(2-amidinopropane) dihydrochloride] (AAPH); strongly aggregated and precipitated the lipids, hence not eva luated
In short: (§1)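 Egg PC liposome peroxidation driven by water-soluble initiator AAPH (0.21 M aqueous stock, 150 µl) with sample in DMSO; 37°C for 20 min, capped tube. TBA reagent (0.375% TBA, 15% TCA, 0.25 N HCl) added, 100°C 15 min, cooled, spun; thiobarbituric acid reactive substances measured at 535 nm to give IC50.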

[2] = Inhibitory activity against lipid peroxidation of egg-phosphatidylcholine (PC) liposome caused by water-soluble radical initiator [2,2'-azobis(2-amidinopropane) dihydrochloride] (AAPH); in short: as §1
[3] = Inhibitory activity against lipid peroxidation of egg-phosphatidylcholine (PC) liposome caused by lipid-soluble radical initiator [2,2'-azobis(2,4- dimethylvaleronitrile] (AMVN)
In short: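 Egg PC liposomes (0.65 ml) incubated with sample in DMSO plus AMVN (8 mM DMSO stock) and water, 37°C, 20 min, capped tube. Stopped with thiobarbituric acid/trichloroacetic acid/HCl, heated 100°C 15 min, ice-cooled, centrifuged; TBARS in supernatant read at 535 nm. IC50 against lipid peroxidation.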

IC50 [1]	pIC50 [2]	pIC50 [3]	Structure (SMILES)
No effect	–	–	CCCCCCCCCCCCCCCCCCSCc1c(O)c(CSCCCCCCCCCCCCCCCCCC)c2c(c1O)C[C@@H](OC(=O)c1cc(O)c(O)c(O)c1)[C@@H](c1cc(O)c(O)c(O)c1)O2
–	5.06	4.22	CCCCCCCCSCc1c(O)c(CSCCCCCCCC)c2c(c1O)[C@H](SCCO)[C@@H](OC(=O)c1cc(O)c(O)c(O)c1)[C@@H](c1cc(O)c(O)c(O)c1)O2
No effect	–	–	CCCCCCCCCCCCCCCCSCc1c(O)c(CSCCCCCCCCCCCCCCCC)c2c(c1O)C[C@@H](OC(=O)c1cc(O)c(O)c(O)c1)[C@@H](c1cc(O)c(O)c(O)c1)O2
–	5.10	4.22	CCCCCCCCSCc1c(O)c(CSCCCCCCCC)c2c(c1O)C[C@@H](OC(=O)c1cc(O)c(O)c(O)c1)[C@@H](c1cc(O)c(O)c(O)c1)O2
–	3.87	4.71	CCCCCCCCSCc1c(O)c(CSCCCCCCCC)c2c(c1O)[C@H](SCCCCCCCC)[C@@H](OC(=O)c1cc(O)c(O)c(O)c1)[C@@H](c1cc(O)c(O)c(O)c1)O2
–	4.92	< 3.30	COC(=O)CSCc1c(O)c(CSCC(=O)OC)c2c(c1O)C[C@@H](OC(=O)c1cc(O)c(O)c(O)c1)[C@@H](c1cc(O)c(O)c(O)c1)O2
–	4.94	< 3.30	C=CCSCc1c(O)c(CSCC=C)c2c(c1O)C[C@@H](OC(=O)c1cc(O)c(O)c(O)c1)[C@@H](c1cc(O)c(O)c(O)c1)O2

Continued, compound first:

Structure (SMILES)	IC50 [1]	pIC50 [2]	pIC50 [3]
O=C(O[C@@H]1Cc2c(O)c(CSCc3ccccc3)c(O)c(CSCc3ccccc3)c2O[C@@H]1c1cc(O)c(O)c(O)c1)c1cc(O)c(O)c(O)c1	–	5.02	3.36
O=C(O[C@H]1[C@@H](c2cc(O)c(O)c(O)c2)Oc2cc(O)cc(O)c2[C@@H]1SCCO)c1cc(O)c(O)c(O)c1	–	4.69	< 3.30
CCCCCCCCCCCCCCCCCCNC(=O)Oc1c(O)cc(C(=O)O[C@@H]2Cc3c(O)cc(O)cc3O[C@@H]2c2cc(O)c(O)c(O)c2)cc1O	–	4.61	4.66
Cc1c(C)c2c(c(C)c1O)CC[C@@](C)(CCC[C@H](C)CCC[C@H](C)CCCC(C)C)O2 [ALPHA-TOCOPHEROL]	–	4.39	5.23
O=C(O[C@@H]1Cc2c(O)cc(O)cc2O[C@@H]1c1cc(O)c(O)c(O)c1)c1cc(O)c(O)c(O)c1 [EPIGALOCATECHIN GALLATE]	–	4.68	< 3.30
CCCCCCCCOC(=O)c1cc(O)c(O)c(O)c1 [OCTYL_GALLATE]	–	4.73	3.73
